Experiment [1] concerns the target T1, NUAK family SNF1-like kinase 2 (Homo sapiens) (UniProt Q9H093).
T1 sequence (whole entry): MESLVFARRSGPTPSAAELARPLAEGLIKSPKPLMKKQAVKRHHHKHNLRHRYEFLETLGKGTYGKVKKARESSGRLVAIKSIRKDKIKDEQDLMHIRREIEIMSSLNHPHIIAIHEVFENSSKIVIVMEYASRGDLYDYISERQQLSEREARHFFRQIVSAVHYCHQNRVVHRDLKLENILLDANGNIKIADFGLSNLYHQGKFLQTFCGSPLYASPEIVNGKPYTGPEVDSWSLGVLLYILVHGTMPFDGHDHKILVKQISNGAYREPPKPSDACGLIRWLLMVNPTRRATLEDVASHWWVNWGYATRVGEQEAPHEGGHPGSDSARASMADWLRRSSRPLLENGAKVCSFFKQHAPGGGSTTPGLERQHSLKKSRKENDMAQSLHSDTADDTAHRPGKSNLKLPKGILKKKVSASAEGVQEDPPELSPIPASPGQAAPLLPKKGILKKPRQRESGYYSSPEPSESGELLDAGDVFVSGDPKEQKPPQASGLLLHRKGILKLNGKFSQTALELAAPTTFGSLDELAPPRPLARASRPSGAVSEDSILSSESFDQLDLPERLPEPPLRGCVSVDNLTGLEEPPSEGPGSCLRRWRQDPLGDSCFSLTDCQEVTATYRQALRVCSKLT
Nature of the experiment: Binding affinity to human SNARK at 500 nM by cell-based competition binding assay relative to control in presence of DTT.

Experiment [2] addresses T2, Bone morphogenetic protein receptor type-2 (Homo sapiens) (UniProt Q13873).
T2 sequence (whole entry): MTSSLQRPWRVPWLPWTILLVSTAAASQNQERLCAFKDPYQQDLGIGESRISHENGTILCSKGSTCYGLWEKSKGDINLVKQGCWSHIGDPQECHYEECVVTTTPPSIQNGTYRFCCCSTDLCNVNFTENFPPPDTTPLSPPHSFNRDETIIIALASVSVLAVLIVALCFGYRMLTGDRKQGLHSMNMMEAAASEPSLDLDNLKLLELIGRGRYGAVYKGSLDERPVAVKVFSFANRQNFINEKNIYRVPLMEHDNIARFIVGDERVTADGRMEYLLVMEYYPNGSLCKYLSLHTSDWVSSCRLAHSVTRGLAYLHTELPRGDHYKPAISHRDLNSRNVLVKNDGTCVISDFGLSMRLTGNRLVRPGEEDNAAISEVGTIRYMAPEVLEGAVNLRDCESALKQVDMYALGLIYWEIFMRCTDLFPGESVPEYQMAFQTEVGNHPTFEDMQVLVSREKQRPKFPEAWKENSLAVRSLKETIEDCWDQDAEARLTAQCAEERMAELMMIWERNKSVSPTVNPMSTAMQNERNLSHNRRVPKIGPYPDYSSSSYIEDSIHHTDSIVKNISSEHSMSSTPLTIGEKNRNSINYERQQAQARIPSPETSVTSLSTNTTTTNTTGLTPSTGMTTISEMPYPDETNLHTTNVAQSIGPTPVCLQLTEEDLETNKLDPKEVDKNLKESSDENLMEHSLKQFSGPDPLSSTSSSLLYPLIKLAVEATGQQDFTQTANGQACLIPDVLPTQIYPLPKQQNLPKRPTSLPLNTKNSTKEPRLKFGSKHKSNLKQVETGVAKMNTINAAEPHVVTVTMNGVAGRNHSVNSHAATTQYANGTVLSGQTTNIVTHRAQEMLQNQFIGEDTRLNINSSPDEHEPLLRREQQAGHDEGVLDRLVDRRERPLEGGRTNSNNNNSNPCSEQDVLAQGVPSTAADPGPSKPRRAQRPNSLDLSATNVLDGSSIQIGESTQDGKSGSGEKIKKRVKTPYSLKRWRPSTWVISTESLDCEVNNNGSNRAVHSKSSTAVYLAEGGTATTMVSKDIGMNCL
Nature of the experiment: Binding affinity to human BMPR2 at 500 nM by cell-based competition binding assay relative to control in presence of DTT. The method, boiled down:
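Kinase binding profiling ran on a commercial (Ambit) competitive binding screen against a panel of 90 kinases. The screen used reducing conditions with 7.5 mM DTT. To withstand the DTT, the bivalent ligand was tested as its amide isostere, with the disulfide replaced. A staurosporine derivative carrying a 3 β-alanine linker was run as the reference compound.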

For experiment [3], the target named is Dual specificity mitogen-activated protein kinase kinase 2 (Homo sapiens) (UniProt P36507). Nature of the experiment: Binding affinity to human MEK2 at 500 nM by cell-based competition binding assay relative to control in presence of DTT.
Chain of Dual specificity mitogen-activated protein kinase kinase 2 (Homo sapiens) (P36507 whole entry, the tested form may be a part): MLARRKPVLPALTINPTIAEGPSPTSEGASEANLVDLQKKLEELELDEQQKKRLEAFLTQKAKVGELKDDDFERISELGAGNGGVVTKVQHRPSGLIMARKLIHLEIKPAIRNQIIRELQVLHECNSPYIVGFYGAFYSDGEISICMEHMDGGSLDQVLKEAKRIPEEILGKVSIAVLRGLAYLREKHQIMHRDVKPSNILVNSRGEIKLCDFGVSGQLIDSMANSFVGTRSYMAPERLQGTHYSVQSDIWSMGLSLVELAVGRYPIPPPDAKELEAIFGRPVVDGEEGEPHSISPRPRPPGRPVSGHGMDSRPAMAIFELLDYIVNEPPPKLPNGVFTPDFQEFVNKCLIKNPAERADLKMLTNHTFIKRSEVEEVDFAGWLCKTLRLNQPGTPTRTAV
For experiment [4], the target named is Phosphatidylinositol 4-phosphate 3-kinase C2 domain-containing subunit beta (Homo sapiens) (UniProt O00750). Nature of the experiment: Binding affinity to human PIK3C2beta at 500 nM by cell-based competition binding assay relative to control in presence of DTT.
The target of experiment [5] is Platelet-derived growth factor receptor alpha (Homo sapiens) (UniProt P16234). The experiment in a line: Binding affinity to human PDGFRalpha at 200 nM by cell-based competition binding assay relative to control in presence of DTT.
Chain of Platelet-derived growth factor receptor alpha (Homo sapiens) (P16234 whole entry): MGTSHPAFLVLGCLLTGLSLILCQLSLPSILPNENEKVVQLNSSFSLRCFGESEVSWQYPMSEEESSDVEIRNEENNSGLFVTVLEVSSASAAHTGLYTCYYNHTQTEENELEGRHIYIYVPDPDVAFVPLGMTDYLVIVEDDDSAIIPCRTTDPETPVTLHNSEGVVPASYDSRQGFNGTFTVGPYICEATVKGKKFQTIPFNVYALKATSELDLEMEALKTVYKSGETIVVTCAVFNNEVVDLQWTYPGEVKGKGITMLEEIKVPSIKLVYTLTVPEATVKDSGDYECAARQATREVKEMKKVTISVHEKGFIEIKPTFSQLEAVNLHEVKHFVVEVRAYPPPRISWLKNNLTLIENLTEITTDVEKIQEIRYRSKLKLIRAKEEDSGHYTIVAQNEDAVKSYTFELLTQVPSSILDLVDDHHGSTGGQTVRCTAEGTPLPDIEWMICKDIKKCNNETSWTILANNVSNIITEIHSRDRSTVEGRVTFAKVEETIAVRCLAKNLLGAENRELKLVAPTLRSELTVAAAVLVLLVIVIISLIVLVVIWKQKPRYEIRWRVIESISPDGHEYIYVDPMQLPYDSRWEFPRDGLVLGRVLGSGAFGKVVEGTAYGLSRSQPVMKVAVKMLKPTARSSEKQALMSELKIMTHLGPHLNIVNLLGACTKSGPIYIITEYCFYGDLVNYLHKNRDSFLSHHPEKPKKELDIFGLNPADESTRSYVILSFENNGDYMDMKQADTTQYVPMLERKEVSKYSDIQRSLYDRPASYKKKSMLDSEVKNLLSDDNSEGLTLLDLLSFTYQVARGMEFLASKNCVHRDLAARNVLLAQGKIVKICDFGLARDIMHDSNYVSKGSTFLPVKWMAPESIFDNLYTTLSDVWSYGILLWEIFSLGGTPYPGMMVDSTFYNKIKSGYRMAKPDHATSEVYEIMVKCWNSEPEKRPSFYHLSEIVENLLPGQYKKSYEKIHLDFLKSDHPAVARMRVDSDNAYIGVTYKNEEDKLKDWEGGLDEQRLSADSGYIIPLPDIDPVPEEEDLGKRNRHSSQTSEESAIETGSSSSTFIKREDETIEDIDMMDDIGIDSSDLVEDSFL
The target in experiment [6] is Serine/threonine-protein kinase PLK3 (Homo sapiens) (UniProt Q9H4B4). The experiment in a line: Binding affinity to human PLK3 at 50 nM by cell-based competition binding assay relative to control in presence of DTT.
Chain of Serine/threonine-protein kinase PLK3 (Homo sapiens) (Q9H4B4 whole entry, looked up): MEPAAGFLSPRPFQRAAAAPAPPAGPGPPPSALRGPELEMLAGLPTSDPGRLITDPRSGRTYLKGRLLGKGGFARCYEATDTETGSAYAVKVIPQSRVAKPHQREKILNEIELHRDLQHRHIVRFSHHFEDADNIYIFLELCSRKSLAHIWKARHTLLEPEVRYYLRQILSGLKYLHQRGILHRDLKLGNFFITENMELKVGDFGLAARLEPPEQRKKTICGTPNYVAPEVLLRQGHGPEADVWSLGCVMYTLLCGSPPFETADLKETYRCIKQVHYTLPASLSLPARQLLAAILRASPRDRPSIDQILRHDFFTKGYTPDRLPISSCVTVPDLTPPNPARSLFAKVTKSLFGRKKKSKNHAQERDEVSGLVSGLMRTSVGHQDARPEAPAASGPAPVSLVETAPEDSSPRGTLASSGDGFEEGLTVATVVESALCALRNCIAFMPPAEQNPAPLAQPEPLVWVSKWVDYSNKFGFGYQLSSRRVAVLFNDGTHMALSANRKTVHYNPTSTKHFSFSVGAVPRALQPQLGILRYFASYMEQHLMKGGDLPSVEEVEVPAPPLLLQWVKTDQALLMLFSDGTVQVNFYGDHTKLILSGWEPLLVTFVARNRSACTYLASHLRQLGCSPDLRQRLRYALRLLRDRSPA
The target of experiment [7] is Platelet-derived growth factor receptor alpha (Homo sapiens) (UniProt P16234). Nature of the experiment: Binding affinity to human PDGFRalpha at 50 nM by cell-based competition binding assay relative to control in presence of DTT.
For experiment [8], the target named is Dual specificity mitogen-activated protein kinase kinase 1 (Homo sapiens) (UniProt Q02750). The experiment in a line: Binding affinity to human MEK1 at 50 nM by cell-based competition binding assay relative to control in presence of DTT. The method, boiled down: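 Kinase binding profile from a commercial panel of 90 kinases, run as a competitive binding assay. The panel was screened under reducing conditions of 7.5 mM DTT. Signal was compared with the untreated control.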
Chain of Dual specificity mitogen-activated protein kinase kinase 1 (Homo sapiens) (Q02750 whole entry): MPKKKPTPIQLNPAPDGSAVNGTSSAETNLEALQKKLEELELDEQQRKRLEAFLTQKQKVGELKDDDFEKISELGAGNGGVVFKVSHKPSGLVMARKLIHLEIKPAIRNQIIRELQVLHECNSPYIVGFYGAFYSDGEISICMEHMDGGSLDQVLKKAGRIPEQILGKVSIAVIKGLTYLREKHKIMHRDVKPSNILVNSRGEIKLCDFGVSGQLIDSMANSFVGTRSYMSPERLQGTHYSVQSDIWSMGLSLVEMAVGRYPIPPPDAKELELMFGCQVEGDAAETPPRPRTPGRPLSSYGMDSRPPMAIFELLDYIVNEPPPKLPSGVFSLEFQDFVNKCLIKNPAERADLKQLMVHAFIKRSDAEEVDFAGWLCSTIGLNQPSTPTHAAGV

Experiment [9] addresses Serine/threonine-protein kinase PAK 4 (Homo sapiens) (UniProt O96013). Nature of the experiment: Binding affinity to human PAK4 at 50 nM by cell-based competition binding assay relative to control in presence of DTT.
The target in experiment [10] is Mast/stem cell growth factor receptor Kit (Homo sapiens) (UniProt P10721). The experiment in a line: Binding affinity to human KIT at 50 nM by cell-based competition binding assay relative to control in presence of DTT. The method, boiled down:
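Competition binding screen (Ambit) across a panel of 90 kinases, scoring test ligand displacement of each kinase's binding relative to control. The screen ran under reducing conditions with 7.5 mM DTT.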

The target in experiment [11] is Fibroblast growth factor receptor 3 (Homo sapiens) (UniProt P22607). Nature of the experiment: Binding affinity to human FGFR3 at 50 nM by cell-based competition binding assay relative to control in presence of DTT. The method, boiled down:
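Commercial (Ambit) competitive kinase-binding panel of 90 kinases measured the binding profile. Run under reducing conditions of 7.5 mM DTT. Binding is expressed relative to control.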

Activity data for three compounds are collected here from ChEMBL document CHEMBL1152541, “Staurosporine tethered peptide ligands that target cAMP-dependent protein kinase (PKA): optimization and selectivity profiling” (Bioorg Med Chem, 2009).

*1 amine or outer side, *2 acyl side, *3 side chain or, on linkers, in order; H or OH if unused. Where a SMILES comes first, the peptide text is derived from it. Bridges are numbered along the chain shown (N, C = ends). [ ]: non-standard residue; d: D form. The star is where a group is joined. Staurosporine = CO[C@@H]1[C@H](N(C)*)C[C@H]2O[C@]1(C)n1c3ccccc3c3c4c(c5c6ccccc6n2c5c31)C(=O)NC4; Suc = O=C(CCC(=O)[*:2])[*:1]; Dap = NC[C@H](N)C(=O)O; βAla = NCCC(=O)O

Chain of Fibroblast growth factor receptor 3 (Homo sapiens) (P22607 23-806 limits assumed): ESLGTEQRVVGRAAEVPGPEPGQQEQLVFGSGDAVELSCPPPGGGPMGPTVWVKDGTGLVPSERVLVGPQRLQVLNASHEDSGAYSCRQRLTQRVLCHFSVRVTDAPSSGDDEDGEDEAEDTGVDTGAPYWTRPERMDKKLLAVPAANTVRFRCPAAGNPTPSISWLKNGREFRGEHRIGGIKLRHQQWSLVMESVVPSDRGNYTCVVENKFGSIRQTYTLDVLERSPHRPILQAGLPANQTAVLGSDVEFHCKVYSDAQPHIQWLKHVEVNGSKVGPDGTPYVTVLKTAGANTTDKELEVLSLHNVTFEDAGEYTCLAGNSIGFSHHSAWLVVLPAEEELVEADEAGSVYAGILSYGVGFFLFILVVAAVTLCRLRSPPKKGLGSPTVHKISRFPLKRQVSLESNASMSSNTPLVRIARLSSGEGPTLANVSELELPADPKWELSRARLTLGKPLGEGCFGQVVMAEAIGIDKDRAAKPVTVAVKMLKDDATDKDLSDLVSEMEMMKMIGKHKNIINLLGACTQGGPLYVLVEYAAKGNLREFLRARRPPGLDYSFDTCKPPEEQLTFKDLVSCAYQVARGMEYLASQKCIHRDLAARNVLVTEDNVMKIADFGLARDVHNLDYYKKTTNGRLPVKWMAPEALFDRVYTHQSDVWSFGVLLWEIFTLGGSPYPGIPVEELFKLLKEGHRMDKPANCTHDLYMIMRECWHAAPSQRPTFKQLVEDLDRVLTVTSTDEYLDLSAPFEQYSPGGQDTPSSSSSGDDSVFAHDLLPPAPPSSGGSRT
Chain of Serine/threonine-protein kinase PAK 4 (Homo sapiens) (O96013 whole entry, looked up): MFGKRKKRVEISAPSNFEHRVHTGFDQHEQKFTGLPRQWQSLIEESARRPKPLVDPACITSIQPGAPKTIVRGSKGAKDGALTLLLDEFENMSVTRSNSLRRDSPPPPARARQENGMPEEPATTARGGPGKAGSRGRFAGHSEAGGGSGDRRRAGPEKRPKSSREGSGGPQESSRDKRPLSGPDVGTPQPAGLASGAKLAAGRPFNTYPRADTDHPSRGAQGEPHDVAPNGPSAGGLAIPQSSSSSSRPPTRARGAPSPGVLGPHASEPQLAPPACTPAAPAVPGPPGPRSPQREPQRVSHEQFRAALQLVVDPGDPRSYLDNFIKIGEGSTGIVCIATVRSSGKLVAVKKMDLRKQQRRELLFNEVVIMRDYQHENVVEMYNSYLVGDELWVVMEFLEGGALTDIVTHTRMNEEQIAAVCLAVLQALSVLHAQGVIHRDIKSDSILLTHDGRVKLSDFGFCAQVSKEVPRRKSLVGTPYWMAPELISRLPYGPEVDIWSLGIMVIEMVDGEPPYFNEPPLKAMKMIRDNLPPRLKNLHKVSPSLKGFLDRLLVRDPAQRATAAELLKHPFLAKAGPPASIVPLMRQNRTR
Chain of Mast/stem cell growth factor receptor Kit (Homo sapiens) (P10721 whole entry): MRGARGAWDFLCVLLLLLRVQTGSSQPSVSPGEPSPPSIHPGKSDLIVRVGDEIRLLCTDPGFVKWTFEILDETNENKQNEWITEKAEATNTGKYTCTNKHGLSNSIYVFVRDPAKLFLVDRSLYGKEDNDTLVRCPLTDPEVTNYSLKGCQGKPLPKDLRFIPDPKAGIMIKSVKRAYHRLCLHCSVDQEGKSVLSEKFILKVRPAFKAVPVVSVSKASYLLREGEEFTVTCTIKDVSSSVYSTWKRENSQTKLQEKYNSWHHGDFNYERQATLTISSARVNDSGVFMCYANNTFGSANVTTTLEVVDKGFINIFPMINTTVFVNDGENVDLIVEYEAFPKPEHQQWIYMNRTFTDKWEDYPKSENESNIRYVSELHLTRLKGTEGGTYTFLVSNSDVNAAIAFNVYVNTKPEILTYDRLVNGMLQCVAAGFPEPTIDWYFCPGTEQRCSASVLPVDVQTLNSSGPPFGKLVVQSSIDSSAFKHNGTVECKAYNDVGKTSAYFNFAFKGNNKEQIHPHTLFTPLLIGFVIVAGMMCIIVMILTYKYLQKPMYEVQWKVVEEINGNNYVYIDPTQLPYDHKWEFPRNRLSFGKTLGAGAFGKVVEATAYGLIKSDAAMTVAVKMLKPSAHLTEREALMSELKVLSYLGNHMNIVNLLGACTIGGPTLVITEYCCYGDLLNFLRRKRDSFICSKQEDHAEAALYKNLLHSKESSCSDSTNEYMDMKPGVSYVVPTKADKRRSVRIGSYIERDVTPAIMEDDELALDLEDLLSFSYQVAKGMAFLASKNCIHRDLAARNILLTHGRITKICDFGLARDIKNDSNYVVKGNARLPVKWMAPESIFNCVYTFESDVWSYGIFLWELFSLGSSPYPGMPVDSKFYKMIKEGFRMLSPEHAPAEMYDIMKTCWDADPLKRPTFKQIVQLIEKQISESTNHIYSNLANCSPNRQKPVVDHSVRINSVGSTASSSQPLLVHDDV

As for `CO[C@@H]1[C@H](N(C)C(=O)CCC(=O)NCCC(=O)NCCC(=O)NCCC(N)=O)C[C@H]2O[C@]1(C)n1c3ccccc3c3c4c(c5c6ccccc6n2c5c31)C(=O)NC4`, the Activity in experiment [1] turned out to be 3.2%; in experiment [2], 100%; in experiment [3] it was 86%; in [4], 98%.
For the compound `CO[C@@H]1[C@H](N(C)C(=O)CCC(=O)NCCC(=O)NCCC(=O)NCCC(=O)NCCC(=O)NCCC(=O)NCCC(=O)NCCC(=O)N[C@H]2CSSC[C@@H](C(=O)NCC(N)=O)NC(=O)CNC(=O)[C@H](Cc3ccccc3)NC(=O)[C@H](C(C)C)NC(=O)[C@H](CCCNC(=N)N)NC(=O)[C@H](Cc3ccccc3)NC(=O)[C@H](C(C)C)NC2=O)C[C@H]2O[C@]1(C)n1c3ccccc3c3c4c(c5c6ccccc6n2c5c31)C(=O)NC4` ({Staurosporine-Suc-βAla-βAla-βAla-βAla-βAla-βAla-βAla}-CVFRVFGCG-NH2; disulfide 1-8), the Activity in experiment [5] is 41%.
Take `CO[C@@H]1[C@H](N(C)C(=O)CCC(=O)NCCC(=O)NCCC(=O)NCCC(=O)NCCC(=O)NCCC(=O)NCCC(=O)NCCC(=O)N[C@H]2CNC(=O)C[C@@H](C(N)=O)NC(=O)CNC(=O)[C@H](Cc3ccccc3)NC(=O)[C@H](C(C)C)NC(=O)[C@H](CCCNC(=N)N)NC(=O)[C@H](Cc3ccccc3)NC(=O)[C@H](C(C)C)NC2=O)C[C@H]2O[C@]1(C)n1c3ccccc3c3c4c(c5c6ccccc6n2c5c31)C(=O)NC4` ({Staurosporine-Suc-βAla-βAla-βAla-βAla-βAla-βAla-βAla}-[Dap]VFRVFGD-NH2; lactam 1-8): the Activity in experiment [6] came out at 98%; in experiment [7], 100%; in [8] it was 95%; in [9] it was 90%; in [10], 85%; in experiment [11], 100%.
